# Assay results reported in ChEMBL document CHEMBL4689842, “EUbOPEN Chemogenomics Library wave 1” (2021).
# System: U2OS
# Assay: Multiplex assay against U2OS
# Type: toxicity, cell-based
# Settings: human
# Method in brief: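 Cells stained live at seeding with Hoechst33342, BioTracker Green Microtubule Cytoskeleton Dye, MitoTracker Red and Annexin V Alexa Fluor 680 were imaged on a CQ1 microscope at 37°C and 5% CO2 after compound addition. Their classification by CellPathfinder machine-learning gating ran from Hoechst high-intensity objects versus normal cells, to healthy, pyknosed or fragmented nuclei among normal cells, to mitotic or apoptotic among pyknosed cells. Tubulin, mitochondrial-mass and membrane-permeability phenotypes are per cents of healthy-nucleus cells.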
# [1] = 12 h, 1 µM, compound concentration 1 uM, replicate 1
# [2] = 12 h, 1 µM, compound concentration 1 uM, replicate 2
# [3] = 12 h, 10 µM, compound concentration 10 uM, replicate 1
# [4] = 12 h, 10 µM, compound concentration 10 uM, replicate 2
# [5] = 24 h, 1 µM, compound concentration 1 uM, replicate 1
# [6] = 24 h, 1 µM, compound concentration 1 uM, replicate 2
# [7] = 24 h, 10 µM, compound concentration 10 uM, replicate 1
# [8] = 24 h, 10 µM, compound concentration 10 uM, replicate 2
smiles,measurement,setting,value
NC(=O)c1cccc(-c2cc(Nc3ccc(OC(F)(F)F)cc3)ncn2)c1,Population Apoptotic (%),[1],27%
same,Population Fragmented Nuclei (%),[1],5%
same,Population Healthy Nuclei (%),[1],89%
same,Population Hoechst High Intensity Objects (%),[1],1%
same,Population Membrane Permeable-Phenotype (%),[1],8%
same,Population Mitochondria Different-Phenotype (%),[1],24%
same,Population Mitotic Cells (%),[1],72%
same,Population Normal (%),[1],98%
same,Population Pyknosed Nuclei (%),[1],5%
same,Population Tubulin-Different-Phenotype (%),[1],25%
same,Total Cell Count,[1],640
same,Population Apoptotic (%),[2],0%
same,Population Fragmented Nuclei (%),[2],16%
same,Population Healthy Nuclei (%),[2],81%
same,Population Hoechst High Intensity Objects (%),[2],16%
same,Population Membrane Permeable-Phenotype (%),[2],13%
same,Population Mitochondria Different-Phenotype (%),[2],36%
same,Population Mitotic Cells (%),[2],100%
same,Population Normal (%),[2],84%
same,Population Pyknosed Nuclei (%),[2],1%
same,Population Tubulin-Different-Phenotype (%),[2],29%
same,Total Cell Count,[2],738
same,Population Apoptotic (%),[3],56%
same,Population Fragmented Nuclei (%),[3],5%
same,Population Healthy Nuclei (%),[3],86%
same,Population Hoechst High Intensity Objects (%),[3],3%
same,Population Membrane Permeable-Phenotype (%),[3],7%
same,Population Mitochondria Different-Phenotype (%),[3],26%
same,Population Mitotic Cells (%),[3],43%
same,Population Normal (%),[3],96%
same,Population Tubulin-Different-Phenotype (%),[3],16%
same,Total Cell Count,[3],201
same,Population Apoptotic (%),[4],45%
same,Population Fragmented Nuclei (%),[4],4%
same,Population Healthy Nuclei (%),[4],87%
same,Population Hoechst High Intensity Objects (%),[4],9%
same,Population Membrane Permeable-Phenotype (%),[4],12%
same,Population Mitochondria Different-Phenotype (%),[4],24%
same,Population Mitotic Cells (%),[4],54%
same,Population Normal (%),[4],90%
same,Population Pyknosed Nuclei (%),[4],8%
same,Population Tubulin-Different-Phenotype (%),[4],13%
same,Total Cell Count,[4],125
same,Population Apoptotic (%),[5],27%
same,Population Fragmented Nuclei (%),[5],2%
same,Population Healthy Nuclei (%),[5],93%
same,Population Hoechst High Intensity Objects (%),[5],0%
same,Population Membrane Permeable-Phenotype (%),[5],3%
same,Population Mitochondria Different-Phenotype (%),[5],23%
same,Population Mitotic Cells (%),[5],72%
same,Population Normal (%),[5],99%
same,Population Tubulin-Different-Phenotype (%),[5],31%
same,Total Cell Count,[5],576
same,Population Apoptotic (%),[6],20%
same,Population Fragmented Nuclei (%),[6],8%
same,Population Healthy Nuclei (%),[6],87%
same,Population Hoechst High Intensity Objects (%),[6],6%
same,Population Membrane Permeable-Phenotype (%),[6],14%
same,Population Mitochondria Different-Phenotype (%),[6],42%
same,Population Mitotic Cells (%),[6],80%
same,Population Normal (%),[6],93%
same,Population Pyknosed Nuclei (%),[6],3%
same,Population Tubulin-Different-Phenotype (%),[6],44%
same,Total Cell Count,[6],747
same,Population Apoptotic (%),[7],16%
same,Population Fragmented Nuclei (%),[7],6%
same,Population Healthy Nuclei (%),[7],90%
same,Population Hoechst High Intensity Objects (%),[7],0%
same,Population Membrane Permeable-Phenotype (%),[7],5%
same,Population Mitochondria Different-Phenotype (%),[7],19%
same,Population Mitotic Cells (%),[7],83%
same,Population Normal (%),[7],99%
same,Population Pyknosed Nuclei (%),[7],4%
same,Population Tubulin-Different-Phenotype (%),[7],20%
same,Total Cell Count,[7],281
same,Population Apoptotic (%),[8],14%
same,Population Fragmented Nuclei (%),[8],4%
same,Population Healthy Nuclei (%),[8],88%
same,Population Hoechst High Intensity Objects (%),[8],7%
same,Population Membrane Permeable-Phenotype (%),[8],8%
same,Population Mitochondria Different-Phenotype (%),[8],25%
same,Population Mitotic Cells (%),[8],85%
same,Population Normal (%),[8],92%
same,Population Pyknosed Nuclei (%),[8],7%
same,Population Tubulin-Different-Phenotype (%),[8],19%
same,Total Cell Count,[8],145
